TAAR1 agonist: human TAAR1 agonism | CHO RD-HGA16 TAAR1, Fluo-8 calcium fluorescence; vehicle wells 0%, saturating PEA agonist 100% | 0.99% of 360,000 active | Q96RJ0 | activation, % at 3 µM;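 active = activation above the mean activation of all test compounds in the run plus 3 SD, cut at about 38% in these data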
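Repeats: no replicates (n 1) | Material: CHO-derived RD-HGA16 cells with stable Gα16 and human TAAR1 | Technique: Kinetic Fluo-8 calcium fluorescence | Schedule: 17-24 h seeding, 75 min 37 °C dye, 30 min RT | Evaluation: % activation from peak over basal fluorescence ratio, DMSO-to-PEA scaled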
TAAR1 antagonist: antagonists of human TAAR1 | CHO RD-HGA16 TAAR1, Fluo-8 calcium fluorescence, antagonist | inhibition, % at 3 µM | 1.5% of 360,000 active | AID 624466;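 active = inhibition above a per-plate cutoff, the mean inhibition of test compounds on that plate plus 3 SD, cut at about 49% in these data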;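 note: 0% = DMSO plus EC80 beta-PEA response and 100% = DMSO alone without agonist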
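Material: RD-HGA16 CHO cells with stable hTAAR1 and Gα16; Dosing: single nominal final test compound concentration of 3 µM; Schedule: seeding 17-24 h prior, 75-min 37 °C, 30-min RT dye loading; Detection: kinetic Fluo-8 calcium fluorescence measurement; Measure: % inhibition from peak post-agonist over basal fluorescence ratio; Benchmarks: vehicle and agonist controls.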
GalR3 antagonist: blocks the human galanin receptor 3. inhibition, % at 3 µM. HEK293 GalR3-CNG cAMP membrane potential fluorescence; galR3 body fused to GalR1 C-terminus. AID 651719. 0.44% of 360,000 active. O60755;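 active = inhibition above the screen-wide average plus 3 SD, cut at about 13% in these data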;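 note: forskolin and galanin both at EC90 stimulate the cells; cAMP rise reported by CNG channel membrane potential dye signal; 0% = forskolin plus galanin with DMSO and 100% = forskolin alone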
Target sequence (O60755 1-299 limits assumed): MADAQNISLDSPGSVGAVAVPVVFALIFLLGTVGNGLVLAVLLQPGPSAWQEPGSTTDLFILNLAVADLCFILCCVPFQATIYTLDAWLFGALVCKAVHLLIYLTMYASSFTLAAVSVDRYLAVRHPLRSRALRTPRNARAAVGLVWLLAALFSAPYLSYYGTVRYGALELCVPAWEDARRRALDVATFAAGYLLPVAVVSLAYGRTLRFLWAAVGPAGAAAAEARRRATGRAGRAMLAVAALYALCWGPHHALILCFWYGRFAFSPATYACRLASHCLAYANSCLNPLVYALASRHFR
CHO parental Ca: counter-screen for OX1R antagonists: effect in parental CHO cells; parental CHO-K1, ATP-induced calcium, Fluo-8 fluorescence; inhibition, % at 5.6 µM; 0.63% of 330,000 active; AID 463079;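 active = inhibition above that plate's mean sample inhibition plus 3 SD, cut at about 26% in these data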;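 note: 0% = ATP-challenged DMSO wells and 100% = DMSO wells without ATP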
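Material: Parental CHO cells | Reagent: ATP | Compound dosing: Single nominal dose of 5.6 µM per compound | Detection: Intracellular calcium via Fluo-8 no-wash fluorescent dye | Read-out: % inhibition of ATP-induced calcium mobilization | Benchmarks: Low control ATP plus DMSO, high control DMSO only | Replicates: Singlicate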
OX1R antag-1: blocks the human orexin 1 receptor; O43613; CHO/OX1R cells, Fluo-8 calcium fluorescence, orexin A; inhibition, % at 5 µM; 0.43% of 330,000 active; AID 434989;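 active = inhibition above its plate's threshold, mean inhibition of all tested compounds on the plate plus 3 SD, cut at about 37% in these data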;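 note: 0% = orexin A challenge wells and 100% = SB-334867-A antagonist wells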
Target sequence (O43613 whole entry, looked up): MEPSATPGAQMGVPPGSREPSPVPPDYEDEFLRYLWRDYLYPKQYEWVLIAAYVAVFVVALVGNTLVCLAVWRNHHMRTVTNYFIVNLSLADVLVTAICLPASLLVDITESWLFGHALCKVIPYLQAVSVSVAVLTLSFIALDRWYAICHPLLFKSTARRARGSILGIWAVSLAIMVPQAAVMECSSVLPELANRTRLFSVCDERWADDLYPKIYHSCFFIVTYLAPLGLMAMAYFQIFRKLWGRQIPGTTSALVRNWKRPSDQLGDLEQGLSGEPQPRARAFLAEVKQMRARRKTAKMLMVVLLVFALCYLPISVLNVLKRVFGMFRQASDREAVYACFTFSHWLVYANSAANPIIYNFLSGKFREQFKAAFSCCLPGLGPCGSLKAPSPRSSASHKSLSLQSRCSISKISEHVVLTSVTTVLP
OX1R antag-2: OX1R (human) antagonism. O43613. OX1R-expressing cells, FRET antagonist read-out. inhibition, % at 6.6 µM. 1.8% of 330,000 active. AID 485270; in the data active = inhibition mostly above about 38%, no sharp cut-off; inactive = mostly below about 40%;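 note: 0% = agonist challenge alone and 100% = reference antagonist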
Active calls of the source: *. The list is not random: actives were taken first. Their share in the collection is about 4.3%.

`COc1ccc(-c2csc(Nc3ccc(S(=O)(=O)Nc4cc(C)on4)cc3)n2)cc1C` gave TAAR1 agonist 11.7, TAAR1 antagonist 49.0*, GalR3 antagonist -11.2, CHO parental Ca -22.1, OX1R antag-1 7.7 and OX1R antag-2 24.5.
For COC(=O)c1sc(NC(=O)COc2cccnc2[N+](=O)[O-])c(C(=O)OC)c1C the results were TAAR1 agonist 6.2, TAAR1 antagonist 13.2, GalR3 antagonist -4.3, CHO parental Ca 0.8, OX1R antag-1 6.5 and OX1R antag-2 4.5.
Screening CCOP(=O)(OCC)C(NC(=O)c1cc([N+](=O)[O-])cc([N+](=O)[O-])c1)C(F)(F)F (stereo not drawn) returned TAAR1 agonist 3.2, TAAR1 antagonist 4.2, GalR3 antagonist -7.0, CHO parental Ca -16.7, OX1R antag-1 -26.1 and OX1R antag-2 67.5*.
`COc1ccc(C(=O)Nc2cccc(NC(C)=O)c2)cc1OC` gave TAAR1 agonist 2.7, TAAR1 antagonist -11.6, GalR3 antagonist -1.4, CHO parental Ca -1.4, OX1R antag-1 -5.1 and OX1R antag-2 18.0.
Cc1ccc(-c2cc(C(=O)Nc3ccncc3)c3ccccc3n2)cc1 was read as TAAR1 agonist 2.3, TAAR1 antagonist 5.5, GalR3 antagonist -0.3, CHO parental Ca -22.6, OX1R antag-1 -27.6 and OX1R antag-2 33.6.
Screening CCc1ccc(S(=O)(=O)Nc2ccc(-c3nc4cccnc4s3)cc2)s1 returned TAAR1 agonist 0.4, TAAR1 antagonist 19.6, CHO parental Ca -10.6, OX1R antag-1 -29.0 and OX1R antag-2 7.0.
`CC(C)C[C@H]1CN([C@@H](CC(C)C)CN2CCC[C@H]2CN2C(=O)C(=O)NC[C@@H]2Cc2ccc(O)cc2)C(=O)C(=O)N1CC1CCCCCC1` gave TAAR1 agonist -1.2, TAAR1 antagonist 0.8 and GalR3 antagonist -6.1.
Screening O=C(Nc1cc(Cl)cc(Cl)c1)Nc1cnccn1 returned TAAR1 agonist 8.5, TAAR1 antagonist -21.6, GalR3 antagonist -0.7, CHO parental Ca 35.9*, OX1R antag-1 30.4 and OX1R antag-2 39.1.
`COc1cccc(NC(=O)CN(C)C(=O)CN2C(=O)c3ccc([N+](=O)[O-])cc3C2=O)c1` gave TAAR1 agonist 0.2, TAAR1 antagonist 4.3, GalR3 antagonist -4.5, CHO parental Ca -12.7, OX1R antag-1 -2.3 and OX1R antag-2 47.9*.
Screening O=C(COC(=O)CNC(=O)c1ccc(Cl)c([N+](=O)[O-])c1)NC(=O)c1ccccc1 returned TAAR1 agonist 0.3, TAAR1 antagonist -17.1, GalR3 antagonist -3.7, CHO parental Ca -2.5, OX1R antag-1 -7.9 and OX1R antag-2 51.0*.
For CCCCCc1c(-c2ccc(Cl)cc2)ncn1CCc1ccccc1OC the results were TAAR1 agonist 27.6, TAAR1 antagonist 19.1 and GalR3 antagonist -8.2.
`O=C1c2ccccc2-c2ccc(C(=O)N3CCOCC3)cc21` gave TAAR1 agonist 0.5, TAAR1 antagonist -7.7, GalR3 antagonist -4.7, CHO parental Ca 4.2, OX1R antag-1 -20.7 and OX1R antag-2 60.5*.
`CCN(CC)S(=O)(=O)c1ccc(Cl)c(NC(=S)NC(=O)C2CCCC2)c1` gave TAAR1 agonist 11.1, TAAR1 antagonist 37.6, GalR3 antagonist -0.2, CHO parental Ca 44.5*, OX1R antag-1 67.2* and OX1R antag-2 9.0.
For C[C@H](O)[C@@H]1C(=O)N2CCc3c([nH]c4c(-c5ccccc5)cccc34)[C@@H]2C[C@@H]1N(C)C(=O)Nc1cccc2ccccc12 the results were TAAR1 agonist 4.8, TAAR1 antagonist 26.6 and GalR3 antagonist -9.1.
`O=[N+]([O-])c1c(NCCCO)cc(SCc2ccco2)c2nonc12` gave TAAR1 agonist 1.4, TAAR1 antagonist 1.6, GalR3 antagonist 10.6, CHO parental Ca -4.4, OX1R antag-1 0.8 and OX1R antag-2 61.2*.
Screening CCCCNS(=O)(=O)c1ccc2nc(SCC(=O)Nc3sccc3C#N)[nH]c2c1 returned TAAR1 agonist 27.7, TAAR1 antagonist 47.5, GalR3 antagonist 5.0, CHO parental Ca 46.5*, OX1R antag-1 54.5* and OX1R antag-2 76.1*.
`Cc1[nH]c2ccc(C(=O)NCCCN(C)C3CCCCC3)cc2c1C` gave TAAR1 agonist 0.9, TAAR1 antagonist -24.5, GalR3 antagonist -5.2, CHO parental Ca -15.3, OX1R antag-1 -14.6 and OX1R antag-2 18.0.
COc1ccc(C2(C)NC(=O)N(CC(=O)Nc3ccc(-c4nc5ccc(C)cc5s4)cc3)C2=O)cc1 (stereo not drawn) was read as TAAR1 agonist 14.8, TAAR1 antagonist 21.4, GalR3 antagonist -3.6, CHO parental Ca 29.4*, OX1R antag-1 24.8 and OX1R antag-2 6.0.
For CC(C)c1ccc(OCc2ccc(C(=O)N3CCN(c4ccccn4)CC3)cc2)cc1 the results were TAAR1 agonist 8.5, TAAR1 antagonist 56.7*, GalR3 antagonist 4.0, CHO parental Ca -11.0, OX1R antag-1 10.0 and OX1R antag-2 25.1.
Cc1cc(C)n(C(C)CC(=O)N2CCc3ccccc32)n1 (stereo not drawn) was read as TAAR1 agonist 0.0, TAAR1 antagonist -12.5, GalR3 antagonist 1.9, CHO parental Ca -8.7, OX1R antag-1 -7.2 and OX1R antag-2 6.2.
Screening Cc1ccc2nc(-c3cccc(Cl)c3)c(Cc3ccsc3)n2c1 returned TAAR1 agonist 2.8, TAAR1 antagonist -3.3 and GalR3 antagonist -0.3.
`O=C(Nc1ccc2c(c1)CCCN2C(=O)c1ccccc1)c1ccccc1` gave TAAR1 agonist 11.7, TAAR1 antagonist 57.7*, GalR3 antagonist 1.2, CHO parental Ca -14.9, OX1R antag-1 -17.3 and OX1R antag-2 11.9.
For Cc1nc2cc(-c3ccccc3)nn2c(N)c1-c1ccccc1 the results were TAAR1 agonist -0.8, TAAR1 antagonist 4.3, GalR3 antagonist -5.3, CHO parental Ca -13.7, OX1R antag-1 -9.0 and OX1R antag-2 6.6.
`O=S(=O)(Nc1ccc(-c2ccccc2)cc1)c1ccccc1` gave TAAR1 agonist 2.2, TAAR1 antagonist -8.6 and GalR3 antagonist -5.1.
`O=c1nccc(N/N=C/c2cccc(O)c2)[nH]1` gave TAAR1 agonist 39.9*, TAAR1 antagonist -13.5, GalR3 antagonist -8.4, CHO parental Ca -0.1, OX1R antag-1 -9.9 and OX1R antag-2 0.5.
For Cc1ccc(C)c(NC(=O)c2cc(-c3cc(C)ccc3O)n[nH]2)c1 the results were TAAR1 agonist -0.3, TAAR1 antagonist 12.8, GalR3 antagonist -7.8, CHO parental Ca 31.9*, OX1R antag-1 -19.6 and OX1R antag-2 25.6.
`CSCCC(NS(=O)(=O)c1ccccc1F)C(=O)NCc1cccnc1` (stereo not drawn) gave TAAR1 agonist 6.1, TAAR1 antagonist -24.3, GalR3 antagonist -3.1, CHO parental Ca -5.2, OX1R antag-1 -16.5 and OX1R antag-2 12.5.
Screening CN(C)C(CNC(=O)c1ccc(NS(=O)(=O)c2ccc(F)cc2)cc1)c1ccco1 (stereo not drawn) returned TAAR1 agonist 2.2, TAAR1 antagonist -9.2, GalR3 antagonist -1.3, CHO parental Ca -4.1, OX1R antag-1 -21.7 and OX1R antag-2 2.4.
